Results from ChEMBL document CHEMBL4689842, “EUbOPEN Chemogenomics Library wave 1” (2021).

System: U2OS
Assay: Multiplex assay against U2OS
Type: toxicity, cell-based
Settings: human
How it was run: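 Hoechst33342, BioTracker Green Microtubule Cytoskeleton Dye, MitoTracker Red and Annexin V Alexa Fluor 680 were added to live cells at seeding, and imaging on a CQ1 microscope at 37°C and 5% CO2 followed compound addition. Gating by CellPathfinder machine learning separated cells into Hoechst high-intensity objects or normal cells, then normal cells into healthy, pyknosed or fragmented nuclei, then pyknosed cells into mitotic or apoptotic. Per cents of healthy-nucleus cells are reported for the tubulin, mitochondrial-mass and membrane-permeability phenotypes.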

[1] = 12 h, 1 µM, compound concentration 1 uM, replicate 1
[2] = 12 h, 1 µM, compound concentration 1 uM, replicate 2
[3] = 12 h, 10 µM, compound concentration 10 uM, replicate 1
[4] = 12 h, 10 µM, compound concentration 10 uM, replicate 2
[5] = 24 h, 1 µM, compound concentration 1 uM, replicate 1
[6] = 24 h, 1 µM, compound concentration 1 uM, replicate 2
[7] = 24 h, 10 µM, compound concentration 10 uM, replicate 1
[8] = 24 h, 10 µM, compound concentration 10 uM, replicate 2
[9] = 48 h, 1 µM, compound concentration 1 uM, replicate 1
[10] = 48 h, 1 µM, compound concentration 1 uM, replicate 2
[11] = 48 h, 10 µM, compound concentration 10 uM, replicate 1
[12] = 48 h, 10 µM, compound concentration 10 uM, replicate 2

O=c1cc(N2CCOCC2)oc2c(-c3cccc4c3sc3ccccc34)cccc12
Population Apoptotic (%) [1]: 35% | Population Fragmented Nuclei (%) [1]: 12% | Population Healthy Nuclei (%) [1]: 76% | Population Hoechst High Intensity Objects (%) [1]: 7% | Population Membrane Permeable-Phenotype (%) [1]: 2% | Population Mitochondria Different-Phenotype (%) [1]: 10% | Population Mitotic Cells (%) [1]: 65% | Population Normal (%) [1]: 92% | Population Pyknosed Nuclei (%) [1]: 11% | Population Tubulin-Different-Phenotype (%) [1]: 10% | Total Cell Count [1]: 120 | Population Apoptotic (%) [2]: 100% | Population Fragmented Nuclei (%) [2]: 15% | Population Healthy Nuclei (%) [2]: 77% | Population Hoechst High Intensity Objects (%) [2]: 10% | Population Mitochondria Different-Phenotype (%) [2]: 6% | Population Mitotic Cells (%) [2]: 0% | Population Normal (%) [2]: 90% | Population Pyknosed Nuclei (%) [2]: 6% | Population Tubulin-Different-Phenotype (%) [2]: 14% | Total Cell Count [2]: 79 | Population Apoptotic (%) [3]: 52% | Population Fragmented Nuclei (%) [3]: 20% | Population Healthy Nuclei (%) [3]: 47% | Population Hoechst High Intensity Objects (%) [3]: 4% | Population Membrane Permeable-Phenotype (%) [3]: 24% | Population Mitochondria Different-Phenotype (%) [3]: 73% | Population Mitotic Cells (%) [3]: 47% | Population Normal (%) [3]: 95% | Population Pyknosed Nuclei (%) [3]: 32% | Population Tubulin-Different-Phenotype (%) [3]: 100% | Total Cell Count [3]: 190 | Population Apoptotic (%) [4]: 31% | Population Fragmented Nuclei (%) [4]: 19% | Population Healthy Nuclei (%) [4]: 45% | Population Hoechst High Intensity Objects (%) [4]: 16% | Population Membrane Permeable-Phenotype (%) [4]: 23% | Population Mitochondria Different-Phenotype (%) [4]: 90% | Population Mitotic Cells (%) [4]: 68% | Population Normal (%) [4]: 83% | Population Pyknosed Nuclei (%) [4]: 34% | Population Tubulin-Different-Phenotype (%) [4]: 95% | Total Cell Count [4]: 70 | Population Apoptotic (%) [5]: 25% | Population Fragmented Nuclei (%) [5]: 14% | Population Healthy Nuclei (%) [5]: 74% | Population Hoechst High Intensity Objects (%) [5]: 7% | Population Membrane Permeable-Phenotype (%) [5]: 4% | Population Mitochondria Different-Phenotype (%) [5]: 7% | Population Mitotic Cells (%) [5]: 75% | Population Normal (%) [5]: 92% | Population Pyknosed Nuclei (%) [5]: 10% | Population Tubulin-Different-Phenotype (%) [5]: 7% | Total Cell Count [5]: 118 | Population Apoptotic (%) [6]: 60% | Population Fragmented Nuclei (%) [6]: 11% | Population Healthy Nuclei (%) [6]: 82% | Population Hoechst High Intensity Objects (%) [6]: 6% | Population Membrane Permeable-Phenotype (%) [6]: 9% | Population Mitochondria Different-Phenotype (%) [6]: 9% | Population Mitotic Cells (%) [6]: 40% | Population Normal (%) [6]: 93% | Population Pyknosed Nuclei (%) [6]: 6% | Population Tubulin-Different-Phenotype (%) [6]: 15% | Total Cell Count [6]: 86 | Population Apoptotic (%) [7]: 60% | Population Fragmented Nuclei (%) [7]: 16% | Population Healthy Nuclei (%) [7]: 27% | Population Hoechst High Intensity Objects (%) [7]: 7% | Population Membrane Permeable-Phenotype (%) [7]: 22% | Population Mitochondria Different-Phenotype (%) [7]: 93% | Population Mitotic Cells (%) [7]: 40% | Population Normal (%) [7]: 92% | Population Pyknosed Nuclei (%) [7]: 55% | Population Tubulin-Different-Phenotype (%) [7]: 97% | Total Cell Count [7]: 242 | Population Apoptotic (%) [8]: 66% | Population Fragmented Nuclei (%) [8]: 14% | Population Healthy Nuclei (%) [8]: 21% | Population Hoechst High Intensity Objects (%) [8]: 6% | Population Membrane Permeable-Phenotype (%) [8]: 50% | Population Mitochondria Different-Phenotype (%) [8]: 70% | Population Mitotic Cells (%) [8]: 33% | Population Normal (%) [8]: 94% | Population Pyknosed Nuclei (%) [8]: 63% | Population Tubulin-Different-Phenotype (%) [8]: 70% | Total Cell Count [8]: 86 | Population Apoptotic (%) [9]: 43% | Population Fragmented Nuclei (%) [9]: 7% | Population Hoechst High Intensity Objects (%) [9]: 5% | Population Membrane Permeable-Phenotype (%) [9]: 3% | Population Mitochondria Different-Phenotype (%) [9]: 8% | Population Mitotic Cells (%) [9]: 56% | Population Normal (%) [9]: 94% | Population Pyknosed Nuclei (%) [9]: 18% | Population Tubulin-Different-Phenotype (%) [9]: 9% | Total Cell Count [9]: 127 | Population Apoptotic (%) [10]: 18% | Population Fragmented Nuclei (%) [10]: 16% | Population Healthy Nuclei (%) [10]: 73% | Population Hoechst High Intensity Objects (%) [10]: 4% | Population Membrane Permeable-Phenotype (%) [10]: 12% | Population Mitochondria Different-Phenotype (%) [10]: 12% | Population Mitotic Cells (%) [10]: 81% | Population Normal (%) [10]: 95% | Population Pyknosed Nuclei (%) [10]: 9% | Population Tubulin-Different-Phenotype (%) [10]: 18% | Total Cell Count [10]: 103 | Population Apoptotic (%) [11]: 81% | Population Fragmented Nuclei (%) [11]: 30% | Population Healthy Nuclei (%) [11]: 5% | Population Hoechst High Intensity Objects (%) [11]: 13% | Population Membrane Permeable-Phenotype (%) [11]: 55% | Population Mitochondria Different-Phenotype (%) [11]: 88% | Population Mitotic Cells (%) [11]: 19% | Population Normal (%) [11]: 86% | Population Pyknosed Nuclei (%) [11]: 63% | Population Tubulin-Different-Phenotype (%) [11]: 77% | Total Cell Count [11]: 305 | Population Apoptotic (%) [12]: 80% | Population Fragmented Nuclei (%) [12]: 22% | Population Healthy Nuclei (%) [12]: 25% | Population Hoechst High Intensity Objects (%) [12]: 12% | Population Membrane Permeable-Phenotype (%) [12]: 50% | Population Mitochondria Different-Phenotype (%) [12]: 83% | Population Mitotic Cells (%) [12]: 20% | Population Normal (%) [12]: 87% | Population Pyknosed Nuclei (%) [12]: 52% | Population Tubulin-Different-Phenotype (%) [12]: 58% | Total Cell Count [12]: 116
